From ChEMBL document CHEMBL3085728, “Conformational modifications of gB from herpes simplex virus type 1 analyzed by synthetic peptides” (J Med Chem, 2013) come the findings set out here.

Data set [1] relates to Human alphaherpesvirus 1. Briefly: Antiviral activity against Herpes simplex virus type 1 assessed as inhibition of viral entry into African green monkey Vero cells at 20 to 200 uM compound treated post viral titration for 30 mins measured 48 hrs post viral titration by plaque formation assay. The data set is classed as functional, organism-based.
The subject of data set [2] is Human alphaherpesvirus 1. Briefly: Antiviral activity against Herpes simplex virus type 1 assessed as inhibition of viral entry into African green monkey Vero cells at 100 uM compound preincubated with virus for 45 mins followed by viral titration measured 48 hrs post viral titration by plaque formation assay relative to control. The data set is classed as functional. The following applies: Human alphaherpesvirus 1, Vero.

The next data set concerns Vero. The data set can be described thus: Cytotoxicity against African green monkey Vero cells at 10 to 500 uM after 24 hrs by LDH assay. The data set is classed as cell-based. The following applies: chlorocebus sabaeus. The essentials: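 Vero monolayers exposed to peptides at 10, 50, 100, 200, 250 and 500 μM for 24 h; viability read by lactate dehydrogenase release with a commercial cytotoxicity detection kit, compared against untreated cells.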

Data set [3] has as its system Human alphaherpesvirus 1. Briefly: Antiviral activity against Herpes simplex virus type 1 assessed as inhibition of viral entry into African green monkey Vero cells compound co-treated with cells and viral inoculum for 45 mins measured after 48 hrs by plaque formation assay. The data set is classed as functional, organism-based. The following applies: Human alphaherpesvirus 1, Vero. In a few lines:
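Cotreatment: Vero cells exposed to peptide (10–200 μM, serum-free DMEM) together with serial dilutions of LacZ HSV-1 inoculum for 45 min at 37 °C. Nonpenetrated virus inactivated by pH 3.0 citrate, then 48 h at 37 °C in DMEM with CMC; X-gal staining, plaques counted. Triplicates; inhibition percentage vs no-peptide control.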

Active and inactive are the calls of the source. No cut-off for these calls is given here.

Consider H-YNHIQRHVNDMLGR-OH, for which the inhibition – broadly, the share of the control response that was lost under treatment – in the data set with Human alphaherpesvirus 1 [1] was “inactive”. Moreover, the inhibition at 100 µM with Human alphaherpesvirus 1 [2] was found to be 100%. Moreover, the Activity entry in the data set with Vero was “Non-toxic”.
With H-YNHIQRHVNDMLGRVKKAWEE-OH, the Activity result in the data set with Vero is on record as “Non-toxic”.
For the substance H-FARLQFTYNHIQRHVRDMEGR-OH, in the data set on Human alphaherpesvirus 1 [3], the IC50 (as a rule, the point on the concentration scale where inhibition reaches its midpoint) was determined as 60 µM. Also, in the data set with Human alphaherpesvirus 1 [1], the inhibition result is “inactive”. The inhibition at 100 µM in the data set with Human alphaherpesvirus 1 [2] was 100%. Besides, the Activity entry in the data set on Vero is recorded as “Non-toxic”.
